Screens as filed in PubChem BioAssay.
697 NFkB inh: lowers PMA/ionomycin-induced NF-kB signal in 697 B cells; AID 435022; 0.33% of 330,000 active; 697 B-cell NF-kB luciferase reporter, 16 h; inhibition, % at 4 µM; in the data active means inhibition above about 35%
HSF1 inhib: HSF1 inhibition; NIH3T3-HGL HSE-luciferase, MG132-induced, luminescence 8 h; stronger effect = lower value; activity change, negative = inhibition, % at 7.5 µM (by protocol); 0.77% of 300,000 active; AID 2098;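 active means more than half of replicate wells show activity change below -50%, luminescence cut by over half; inconclusive means some wells, but at most half, below -50%; inactive means no replicate well below -50%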;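 further: luciferase reports HSF-1 transcriptional activity via heat shock element; 0% = median of DMSO wells and -100% = zero luminescence signal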
GPR7 antagonist: human neuropeptides B/W receptor 1 antagonism | P48145 | GPR7-expressing cells, fluorescence antagonist assay | inhibition, % at 4.4 µM | 1.1% of 290,000 active; in the data active means inhibition above about 16%, passing the limit was not always enough;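 further: cells stimulated with the agonist NPW; 0% = agonist with vehicle and 100% = vehicle without agonist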
Target sequence (P48145 whole entry, looked up): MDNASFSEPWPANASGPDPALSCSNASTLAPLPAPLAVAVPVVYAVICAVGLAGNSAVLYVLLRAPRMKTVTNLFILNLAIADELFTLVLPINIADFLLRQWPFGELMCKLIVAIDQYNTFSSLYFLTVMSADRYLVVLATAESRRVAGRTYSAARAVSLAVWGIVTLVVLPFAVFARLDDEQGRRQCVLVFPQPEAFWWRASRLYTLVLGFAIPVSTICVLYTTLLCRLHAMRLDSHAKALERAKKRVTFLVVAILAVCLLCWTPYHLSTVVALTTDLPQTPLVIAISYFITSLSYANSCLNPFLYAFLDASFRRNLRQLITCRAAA
T cruzi repl: T. cruzi replication inhibition; T. cruzi beta-gal in NIH3T3, luminescence, 90 h; 1.4% of 300,000 active; inhibition, % (concentration not given with the values);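 active means mean inhibition across valid replicates above about 55%, limit read from the data; inconclusive means mean below that limit but half or more replicates reach it; inactive means mean below it, under half of replicates reach it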;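 further: signal also drops with host cell toxicity which is not excluded here; 0% = plate median of DMSO wells and 100% = zero luminescence signal; higher percent means less beta-gal luminescence so fewer parasites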
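Read-out: Parasite load inhibition, % | Test system: Mouse NIH/3T3 fibroblasts infected with β-gal-expressing T. cruzi Tulahuen C4 | Amount: 5,000 cells/well | Medium: DMEM, 2% fetal bovine serum | Signal: GalScreen β-gal luminescence, detergent lysis, 60 min | Timing: 3 h attach, ≥90 h co-culture | Also added: Tulahuen C4 trypomastigotes, 5000/well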
Jurkat NFkB inh: lowers PMA/ionomycin-induced NF-kB signal in Jurkat cells | PMA/ionomycin-induced NF-kB luciferase reporter, luminescence | inhibition, % at 4 µM | 0.53% of 330,000 active | AID 435003; in the data active means inhibition above about 50%
HSF-1 act: increases HSF-1 driven luciferase reporter signal. NIH3T3-HGL HSF-1 luciferase reporter, MG132, 8 h; 100% = twice DMSO control signal. 1.7% of 300,000 active. activation, % at 9 µM;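 active means mean replicate activation of at least 50% with a set share of replicates each reaching 50%; inconclusive means only one of those two conditions met; inactive means mean below 50% and too few replicates reaching it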;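 further: 0% = median of the neutral control wells and 100% = twice that signal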
The depositor's hits bear a star; ? = inconclusive; · = no result shown. Shown are actives, neighbours in structure and some others; about 4.8% of the full set was active somewhere.

SMILES	697 NFkB inh	HSF1 inhib	GPR7 antagonist	T cruzi repl	Jurkat NFkB inh	HSF-1 act
COc1ccc(C2Nc3ccc4ccccc4c3-c3c2c(=O)oc2ccccc32)cc1 (stereo not drawn)	-7	·	-8	66*	2	·
C/C(=N\NC(N)=S)C1C2C3CC4C5CC(C42)C1C53 (stereo not drawn)	29	-6	-10	77*	22	16
CCc1ccc2nc(N(CCCN(C)C)C(=O)c3ccc(S(=O)(=O)N4CCCC4)cc3)sc2c1	-20	-7	-10	37	-18	-6
CCOCCCNC(=O)Cn1cnc2sc(C)c(S(=O)(=O)N3CCN(c4ncccn4)CC3)c2c1=O	-1	·	-5	-5	-1	·
COC(=O)C1=C(C)NC(C)=C(C(=O)OC)C1c1ccc(-c2cc(Cl)ccc2Cl)o1	6	13	-12	27	5	15
COc1cc(NC(=O)COc2ccc(-n3cnnn3)cc2)cc(OC)c1OC	13	·	·	·	1	·
CN(CC(=O)Nc1cccc(F)c1)CC(=O)N1CCCCC1	7	·	·	·	-7	·
COc1ccc(NC(=O)c2c(OC)cccc2OC)c(OC)c1	-23	2	-11	59*	-14	2
CCOC(=O)CC(NS(=O)(=O)c1ccc(OC)c(OC)c1)c1cccc([N+](=O)[O-])c1 (stereo not drawn)	20	0	1	-11	6	4
O=C(Nc1nc2ccccc2[nH]1)c1cccs1	-128	38	-13	-3	-132	55*
CCOc1c2ccccc2nn1CCO	-18	·	·	·	12	·
CC(C)(C)NC(=O)COC(=O)c1ccccc1OCC(=O)Nc1ccc(Br)cc1	-69	40	-2	-1	1	69*
CCOC(=O)Cn1nc(-c2ccc(Cl)cc2)ccc1=O	-1	-4	1	-4	-3	-14
Cc1ccc(C)c(N2CCN(C(=O)c3ccc(Cn4c(=S)[nH]c5ccc(N6CCOCC6)cc5c4=O)cc3)CC2)c1	-68	9	-13	75*	-39	7
O=C(O)CNC(=O)CCN1C(=O)c2ccccc2C1=O	16	-7	-4	-9	4	1
C#CCN1C(=O)S/C(=C/c2cc(C)n(CC)c2C)C1=O	-183	7	-4	3	-133	58*
CCOC(=O)c1ccc(NC(=O)Nc2cc(C)cc(C)n2)cc1	-3	1	-3	-15	-3	25
COc1ccc(N2CC(C(=O)NCc3ccccc3)CC2=O)cc1 (stereo not drawn)	11	-1	3	1	-6	-3
Cc1ccc(NC(=O)c2c(C(F)(F)F)nn(C)c2SCc2ccc(Cl)cc2)cc1C	3	?	-4	65*	-10	-52
O=C(CCn1c(=S)oc2ccccc21)NC1CCCCCC1	8	-71*	-11	7	-3	-77
CCc1ccc2nc(N(CCCN(C)C)C(=O)c3ccc(S(=O)(=O)N4CCCc5ccccc54)cc3)sc2c1	-42	-11	13	61*	14	-17
O=C(Nc1cccs1)Nc1ccc(Br)cc1F	-51	36	9	-16	-42	60*
Cc1cc(C)c(NC(=O)c2cccc(NC(=O)c3ccco3)c2)c(C)c1	-8	-6	-10	13	15	5
CC1Cc2ccccc2N1C1=CC(=O)CCC1 (stereo not drawn)	19	2	9	38	1	3
O=C1C(Cl)=C(NCCN2CCCCC2)C(=O)c2ccccc21	-14	10	0	67*	-9	0
SMILES	697 NFkB inh	HSF1 inhib	GPR7 antagonist	T cruzi repl	Jurkat NFkB inh	HSF-1 act
Oc1ccc(/C=N/Nc2ccnc3cc(Cl)ccc23)c(O)c1	-76	81	-17	-21	-24	100*
CC(=O)c1cccc(S(=O)(=O)N2CCC(C(=O)O)(c3ccccc3)CC2)c1	7	-9	-3	3	7	14
COc1ccc(CCN2C(=O)CSC2c2ccc(OC)c(OC)c2)cc1OC (stereo not drawn)	-19	-8	-4	-4	-4	0
CC[C@@H](C)[C@H](NC(=O)OC(C)(C)C)c1nnc(S(=O)(=O)Cc2cc(C)ccc2C)o1	-26	-66*	24*	-54	22	-65
COc1ccc(N=C2NC(=O)/C(=C\C=C\c3ccco3)S2)cc1	-6	73	-9	-46	-7	124*
Cc1cc(C)nc(N/N=C/c2c[nH]c3ccccc23)n1	5	-4	0	-8	27	8
CC(=O)Nc1sc(C)c(C)c1C(=O)OCC(=O)Nc1ccccc1	-27	·	·	·	-31	·
O=C(Cc1ccccc1F)Nc1ccc(S(=O)(=O)N2CCCCC2)cc1	4	-65*	-3	-4	10	-73
NC(=O)C1CC(=O)N(c2ccc(OCc3ccc(Cl)cc3)cc2)C1 (stereo not drawn)	6	17	-3	-22	-63	27
COc1ccc(S(=O)(=O)N(C)c2ccc(C(N)=O)cc2)cc1	3	-4	5	-9	-2	19
COc1ccc(N2CCN(S(=O)(=O)CCNC(=O)c3cc(=O)c4ccccc4o3)CC2)cc1	-7	-5	2	-6	13	13
Cc1ccc(C(=O)n2c(=S)nc3ccccn32)cc1	·	3	2	-3	·	-11
CC(C)(C)c1cc(CCC(=O)NCc2ccncc2)cc(C(C)(C)C)c1O	6	-3	-13	3	-7	-15
CC1Cc2ccccc2N1C(=O)CSc1nc2ccccc2s1 (stereo not drawn)	-8	19	-14	24	6	56*
COc1cc(-c2nc3n(n2)C(c2cccc(OC)c2OC)C2=C(CCCC2=O)N3)cc(OC)c1OC (stereo not drawn)	11	-4	-14	-10	2	0
CC(C)N(CC(=O)Nc1ccc(Cl)cc1C(F)(F)F)C(=O)CCl	-21	13	-10	83*	18	35
CC(C)(C)C(=O)Nc1cccc(C(=O)c2cccc(NC(=O)C(C)(C)C)c2)c1	-6	2	-3	-10	-6	7
COc1ccc(-c2c(C)nc3c(-c4ccccn4)cnn3c2N)cc1	·	-13	8	-9	·	-9
COc1ccc(C2c3[nH]c4ccccc4c3CCN2C(=O)c2ccc(=O)n(C)n2)c(F)c1 (stereo not drawn)	-29	5	11	8	-35	17
CCOC(=O)c1cc2sccc2n1CC(=O)N1CCCc2ccccc21	12	7	-4	39	9	15
Cc1c(O)ccc2c(CC(=O)N[C@@H](Cc3ccc(O)cc3)C(=O)O)cc(=O)oc12	-46	-70*	4	-13	-45	-77
COc1ccc(NC(=O)C2=C(C)NC(=S)NC2c2ccc(O)c(OC)c2)cc1 (stereo not drawn)	16	1	-6	-10	4	21
Cc1cc(N2CCN(C)CC2)nc2ccc(NC(=S)NCCN3CCc4ccccc4C3)cc12	9	18	0	56*	-19	36
COc1ccc(-n2ccn(CC(=O)Nc3ccccc3OC)c(=O)c2=O)cc1	-5	0	4	-10	4	2
CN(C)CCCn1c(-c2ccccc2)nc(=S)c2c1CCCC2	-11	-7	6	59*	10	-21
Cc1ccc2c(c1)sc[n+]2Cc1ccccc1	-116	-6	6	55*	-141	7
COc1ccc(N(CC(=O)N/N=C/c2cc3ccc(OC)cc3nc2Cl)S(=O)(=O)c2ccccc2)cc1	-19	29	-3	7	1	59*
